Reference: PubChem BioAssay
Results filed as inconclusive are left out. The source made the active and inactive calls.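 Rule for the calls, unless noted: active = inhibition over a set limit, the all-compound mean plus 3 SD, in both replicate runs; inconclusive = over that limit in just one replicate run; inactive = at or under that limit in both runs.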

Experiments:
[1] = OD615 S. cerevisiae growth inhibition, permissive medium, pilot counter-assay, permissive growth control for S. cerevisiae lifespan shortening project (AID 705;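 active = growth inhibition above 25% in both replicates, a cutoff set 3 SD above the mean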); conditions: OD615, 24 h, at 10 µM, active compounds read high
Summary of the method: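 Timing: 24 h exposure, 30 °C / Material: Saccharomyces cerevisiae strain carrying genetically modified DeaD replicative-lifespan system / Signal: OD at 615 nm / Compound: 10 µM single dose, 0.25% DMSO / Medium: SC raffinose/galactose permissive medium / Evaluation: reduction in yeast growth (OD615)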

[2] = Restrictive medium S. cerevisiae growth inhibition, OD615, pilot screen of yeast lifespan reduction project, restrictive growth control (AID 706;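 active = growth inhibition above a set limit, 3 SD over mean compound inhibition, in both replicates, cut at about 43% in these data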;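 note: modified DeaD lifespan yeast strain shifted to restrictive glucose medium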); conditions: OD615, 48 h, at 10 µM, active compounds read high
Summary of the method: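 System: Engineered S. cerevisiae DeaD strain | Detection: OD615 | Buffer or medium: CSMM-D glucose medium | Doses: 10 µM compound, 0.25% DMSO | Timing: 4 h pre-growth plus 48 h compound exposure, 30 °C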

[3] = viability gain of MRP-1-high H69AR cells under doxorubicin, pilot screen, MRP-1 activator project, CellTiter-Glo, duplicate (AID 807;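 active = viability increase at or above a cutoff of the median across tested compounds plus 3 SD, cut at about 8.5% in these data, passing the limit was not always enough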;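 note: compound pretreatment 18-22 h then 72 h combined with doxorubicin; 0% = doxorubicin alone and 100% = vehicle without doxorubicin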); conditions: H69AR viability with doxorubicin, CellTiter-Glo luminescence; at 10 µM; active compounds read high
[4] = growth suppression of beta-catenin knockout HCT116, pilot screen, human colon tumor cells (AID 823;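 active = cell viability at or below a set limit in both duplicate runs, the limit being the all-compound median minus 4 SD, cut at about 23% in these data, passing the limit was not always enough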;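 note: 0% = wells killed by 20 µM Hyamine and 100% = untreated DMSO cell wells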); conditions: CellTiter-Glo, 60 h, at 10 µM, active compounds read low
[5] = growth suppression of PTEN-deleted HCT116, pilot screen, cell-based, HCT116 clonal line, CellTiter-Glo (AID 824;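 active = viability at or below 27.92% in each of two runs, the all-compound median minus 4 SD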;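 note: 0% = 20 µM Hyamine control and 100% = vehicle cell control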); conditions: 60 h, at 10 µM, active compounds read low
[6] = inhibitors of the yeast RAM network, pilot screen, dse1pr::URA3 reporter, 5-FOA selection (AID 869);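 note: 0% = DMSO wells with no growth and 100% = 10 µM 1-NA-PP1 with full growth; RAM network block rescues cells from 5-FOA so hits raise OD615 growth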; conditions: S. cerevisiae dse1pr::URA3 5-FOA growth, OD615, 2 d; at 10 µM; active compounds read high; strain carries analog-sensitive mutant Cbk1 kinase
[7] = RAM signaling pathway blockade in yeast – S. cerevisiae, Pdr1DBD-CYC8 efflux-inhibited sensitized strain, primary screen (AID 1298;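 active = RAM network inhibition above 8.4% in each of two replicates, 3 SD over the compound average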;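 note: 0% = DMSO untreated cells without growth and 100% = 10 µM 1-NA-PP1 full growth; higher means more yeast growth rescued from 5-FOA killing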); conditions: S. cerevisiae cbk1-as DSE1-URA3 strain, 5-FOA growth OD615, 2 d; at 50 µM; active compounds read high

O=S(=O)(Cc1ccccc1)N1CCn2c(nc3ccccc32)C1
inactive: growth inhibition [1] -14.1% | growth inhibition [2] -0.745% | viability increase [3] -0.75% | viability [4] 103% | viability [5] 97.5% | inhibition [6] 1.5% | RAM network inhibition [7] 4.75%

O=C(NCc1ccc(F)cc1)c1cc2n(n1)C(C(F)(F)F)CC(C1CC1)N2 (stereo unspecified)
inactive: growth inhibition [1] -4.54% | growth inhibition [2] -7.74% | viability increase [3] -0.43% | viability [4] 106% | viability [5] 96% | inhibition [6] 4.14% | RAM network inhibition [7] 4.9%

O=C(Nc1nc2ccccc2n1CCOc1ccc(Cl)cc1)c1ccco1
active: viability [4] 11.8% | viability [5] 16.8%
inactive: growth inhibition [1] 0.61% | growth inhibition [2] -2.21% | viability increase [3] -3.5% | inhibition [6] 0.745% | RAM network inhibition [7] 4.7%

COc1ccc(C(=O)N2CCN(c3ccc(C)cc3)CC2)cc1OC
inactive: growth inhibition [1] -10.4% | growth inhibition [2] -14.2% | viability increase [3] -1.27% | viability [4] 103% | viability [5] 90.2% | inhibition [6] 0.81% | RAM network inhibition [7] 3.75%

COc1cccc(Cn2nnc(C(=O)NCc3ccc(F)cc3)c2N)c1
inactive: growth inhibition [1] -5.24% | growth inhibition [2] -6.34% | viability increase [3] -1.74% | viability [4] 95% | viability [5] 85.6% | inhibition [6] 0.99% | RAM network inhibition [7] 3.37%

C/C(=C\C(=O)c1ccc(C)cc1)Nc1cccc(O)c1
inactive: growth inhibition [1] 4.13% | growth inhibition [2] -2.96% | viability increase [3] -4.74% | viability [4] 99.2% | viability [5] 92.8% | inhibition [6] 2.13% | RAM network inhibition [7] -0.26%

CC1=C(C(=O)OCc2ccccc2)C(c2ccc(N3CCOCC3)cc2)NC(=O)N1 (stereo unspecified)
inactive: growth inhibition [1] -6.21% | growth inhibition [2] -3.42% | viability increase [3] 0.5% | viability [4] 100% | viability [5] 98.9% | inhibition [6] 0.99% | RAM network inhibition [7] 4.42%

O=C(C1CC(=O)N(C2CCCC2)C1)N1CCN(c2ccc(F)cc2)CC1 (stereo unspecified)
inactive: growth inhibition [1] -1.42% | growth inhibition [2] 1.6% | viability increase [3] 0.11% | viability [4] 94.3% | viability [5] 95.2% | inhibition [6] 1.39% | RAM network inhibition [7] 2.53%

CC(CCc1ccccc1)NC(=O)c1nnc(Cc2ccc(F)cc2)o1 (stereo unspecified)
inactive: growth inhibition [1] -3.78% | growth inhibition [2] 7.46% | viability increase [3] 0% | viability [4] 95.2% | viability [5] 95.2% | inhibition [6] 0.95% | RAM network inhibition [7] 1.1%

COc1cccc(C2C(C(=O)OCc3ccccc3)=C(C)Nc3ncnn32)c1OC (stereo unspecified)
inactive: growth inhibition [1] -8.96% | growth inhibition [2] 1.86% | viability increase [3] 0.73% | viability [4] 103% | viability [5] 83.5% | inhibition [6] 2.32% | RAM network inhibition [7] 4.9%

O=C(Cc1cccs1)NCCn1ccc2ccccc21
inactive: growth inhibition [1] -14.2% | growth inhibition [2] -11.5% | viability increase [3] -1.16% | viability [4] 90.3% | viability [5] 87.1% | inhibition [6] 0.32% | RAM network inhibition [7] 9.88%

O=C(c1cccc(C(=O)N2CCc3ccccc32)n1)N1CCc2ccccc21
inactive: growth inhibition [1] -9.26% | growth inhibition [2] -3.99% | viability increase [3] -5.2% | viability [4] 83.3% | viability [5] 84.4% | inhibition [6] 0.515% | RAM network inhibition [7] 6.13%

Nc1cc(C(F)(F)F)ccc1C(=O)O
inactive: growth inhibition [1] 9.88% | growth inhibition [2] 9.9% | viability increase [3] -1.66% | viability [4] 97.3% | viability [5] 95.3% | inhibition [6] 0.43% | RAM network inhibition [7] 0.63%

Cc1cc(C)n2nc(SCC#N)nc2n1
inactive: growth inhibition [1] -7.25% | growth inhibition [2] -4.04% | viability increase [3] -2.41% | viability [4] 95.4% | viability [5] 95.4% | inhibition [6] 0.2% | RAM network inhibition [7] 4.36%

COc1ccc(S(=O)(=O)Cc2ccc(C(=O)NCc3cccs3)o2)cc1
inactive: growth inhibition [1] -2.92% | growth inhibition [2] -21.2% | viability increase [3] -4.71% | viability [4] 94.7% | viability [5] 87.1% | inhibition [6] 1.21% | RAM network inhibition [7] 3.04%

Cn1c(=O)[nH]c(=O)c2c1nc(N1CCCCCC1)n2CCSc1nc2ccccc2o1
inactive: growth inhibition [1] -8.05% | growth inhibition [2] -7.14% | viability increase [3] -3.78% | viability [4] 95.4% | viability [5] 91.3% | inhibition [6] 1.73% | RAM network inhibition [7] 3.18%

CCCC(=O)Nc1ccc(N2CCCCC2)cc1
inactive: growth inhibition [1] -9.5% | growth inhibition [2] -9.51% | viability increase [3] -2.5% | viability [4] 87.2% | viability [5] 94.4% | inhibition [6] 3.02% | RAM network inhibition [7] 5.92%

CCOC(=O)NCc1ccc2[nH]c(C)cc2c1
inactive: growth inhibition [1] -16.1% | growth inhibition [2] -9.38% | viability increase [3] -1.52% | viability [4] 94.5% | viability [5] 97.1% | inhibition [6] -0.465% | RAM network inhibition [7] 4.71%
